Data reported in ChEMBL document CHEMBL1921722, “In vitro and in vivo evaluation of select kahalalide F analogs with antitumor and antifungal activities” (Bioorg Med Chem, 2011).
Active and inactive are the calls of the source.

Experiments:
NCI-H522 [1] = assay: Cytotoxicity against human NCI-H522 cells assessed as cell growth at 800 nM by sulforhodamine B assay relative to control; type: functional; details: read-out: Activity
NCI-H226 = assay: Cytotoxicity against human NCI-H226 cells assessed as cell growth at 8 uM by sulforhodamine B assay relative to control; type: functional; details: read-out: Activity
OVCAR-5 = assay: Cytotoxicity against human OVCAR5 cells by sulforhodamine B assay; type: functional; details: for TGI: read-out: pTGI (converted)
Outline: (§1)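 NCI Developmental Therapeutics Program 60-cell-line human tumor panel screen, run at NCI. A single-concentration pre-screen was followed by a five-concentration dose-response in 10-fold steps. GI50 is the concentration that reduces growth of treated cells to half that of untreated control cells. TGI is the concentration that completely halts growth.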

DU-145 = assay: Cytotoxicity against human DU145 cells assessed as cell growth at 8 nM by sulforhodamine B assay relative to control; type: functional; details: read-out: Activity
Outline: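 Run at NCI in the DTP 60-cell-line human tumor panel by standard procedure. Compounds were first screened at a single concentration, then tested at five tenfold-spaced concentrations. GI50 is the concentration reducing treated-cell growth to half that of untreated controls; TGI is the concentration completely halting growth.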

UO-31 [2] = assay: Cytotoxicity against human UO31 cells assessed as cell growth at 8 nM by sulforhodamine B assay relative to control; type: functional; details: read-out: Activity
OVCAR-3 = assay: Cytotoxicity against human OVCAR3 cells by sulforhodamine B assay; type: functional; details: for TGI: read-out: pTGI (converted); outline: as §1
Malme-3M = assay: Cytotoxicity against human MALME-3M cells assessed as cell growth at 80 uM by sulforhodamine B assay relative to control; type: functional; details: read-out: Activity
NCI-H23 = assay: Cytotoxicity against human NCI-H23 cells assessed as cell growth at 8 uM by sulforhodamine B assay relative to control; type: functional; details: read-out: Activity
Mus musculus = assay: Acute toxicity in athymic nude mouse assessed as mortality at 25 mg/kg, […]; type: organism-based; set-up: dose 25 mg/kg, route intraperitoneal; details: in vivo, ip, 576 h
UO-31 [3] = assay: Cytotoxicity against human UO31 cells assessed as cell growth at 800 nM by sulforhodamine B assay relative to control; type: functional; details: read-out: Activity
UACC-62 [4] = assay: Cytotoxicity against human UACC62 cells assessed as cell growth at 800 nM by sulforhodamine B assay relative to control; type: functional; details: read-out: Activity
PC-3 [5] = assay: Cytotoxicity against human PC3 cells by sulforhodamine B assay; type: functional; outline: as §1
PC-3 [6] = assay: Cytotoxicity against human PC3 cells assessed as cell growth at 800 nM by sulforhodamine B assay relative to control; type: functional; details: read-out: Activity
RPMI-8226 = assay: Cytotoxicity against human RPMI8226 cells assessed as cell growth at 80 nM by sulforhodamine B assay relative to control; type: functional; details: read-out: Activity
NCI/ADR-RES = assay: Cytotoxicity against human NCI/ADR-RES cells assessed as cell growth at 800 nM by sulforhodamine B assay relative to control; type: functional; details: read-out: Activity
HL-60(TB) [7] = assay: Cytotoxicity against human HL-60(TB) cells assessed as cell growth at 8 nM by sulforhodamine B assay relative to control; type: functional; details: read-out: Activity
HL-60(TB) [8] = assay: Cytotoxicity against human HL-60(TB) cells by sulforhodamine B assay; type: functional; details: for TGI: read-out: pTGI (converted)
Outline: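 NCI Developmental Therapeutics Program 60-cell-line human tumor panel, standard procedure. Single-concentration prescreen first; active compounds then tested at five concentrations. GI50 is the concentration reducing growth of treated cells to half that of untreated controls.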

NCI-H522 [9] = assay: Cytotoxicity against human NCI-H522 cells assessed as cell growth at 8 uM by sulforhodamine B assay relative to control; type: functional; details: read-out: Activity
LOX IMVI = assay: Cytotoxicity against human LOXIMVI cells assessed as cell growth at 80 nM by sulforhodamine B assay relative to control; type: functional; details: read-out: Activity
SK-MEL-5 [10] = assay: Cytotoxicity against human SK-MEL-5 cells assessed as cell growth at 8 nM by sulforhodamine B assay relative to control; type: functional; details: read-out: Activity
HOP-62 = assay: Cytotoxicity against human HOP62 cells by sulforhodamine B assay; type: functional; details: for TGI: read-out: pTGI (converted)
Outline: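 Run by the NCI Developmental Therapeutics Program on its 60-line human tumour cell panel using the standard procedure. Compounds went through a single-concentration prescreen first, and those active by NCI criteria went on to a five-concentration growth-inhibition test. GI50 is the concentration that cuts growth of treated cells to half that of untreated control cells.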

T47D = assay: Cytotoxicity against human T47D cells assessed as cell growth at 80 uM by sulforhodamine B assay relative to control; type: functional; details: read-out: Activity
NCI-H460 = assay: Cytotoxicity against human NCI-H460 cells assessed as cell growth at 800 nM by sulforhodamine B assay relative to control; type: functional; details: read-out: Activity
COLO 205 = assay: Antitumor activity against human COLO205 cells xenografted in mouse assessed as tumor cell killing at 4.7 mg/kg, ip qd for 4 days by MTT assay; type: functional, organism-based; set-up: dose 4.7 mg/kg
Outline: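 Hollow-fiber assay in mice. Tumor lines were grown in RPMI-1640 with 10% FBS and 2 mM glutamine. Cells at 2 × 10^6 cells/ml were loaded into 1 mm PVDF fibers (500,000 Da cutoff), heat-sealed at 2 cm and held 24–48 h at 37 °C, 5% CO2 before implantation. Compound was given IP. Fibers were collected the day after the fourth treatment for MTT (OD 540 nm, group means). A ≥50% cut in percent net growth versus vehicle counted as positive.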

MCF7 = assay: Cytotoxicity against human MCF7 cells assessed as cell growth at 80 nM by sulforhodamine B assay relative to control; type: functional; details: read-out: Activity
TK-10 = assay: Cytotoxicity against human TK10 cells assessed as cell growth at 80 nM by sulforhodamine B assay relative to control; type: functional; details: read-out: Activity
UACC-62 [11] = assay: Cytotoxicity against human UACC62 cells by sulforhodamine B assay; type: functional; details: for TGI: read-out: pTGI (converted); outline: as §1
SR = assay: Cytotoxicity against human SR cells assessed as cell growth at 800 nM by sulforhodamine B assay relative to control; type: functional; details: read-out: Activity
SK-MEL-5 [12] = assay: Cytotoxicity against human SK-MEL-5 cells by sulforhodamine B assay; type: functional; details: for TGI: read-out: pTGI (converted); outline: as §1
HCC 2998 = assay: Cytotoxicity against human HCC2998 cells assessed as cell growth at 8 uM by sulforhodamine B assay relative to control; type: functional; details: read-out: Activity
MDA-MB-231 = assay: Cytotoxicity against human MDA-MB-231 cells assessed as cell growth at 8 nM by sulforhodamine B assay relative to control; type: functional; details: read-out: Activity
RXF 393 = assay: Cytotoxicity against human RXF393 cells assessed as cell growth at 8 uM by sulforhodamine B assay relative to control; type: functional; details: read-out: Activity
Pseudomonas aeruginosa = assay: Antimicrobial activity against Pseudomonas aeruginosa ATCC 27853 by CLSI method; type: functional, organism-based
KM12 = assay: Cytotoxicity against human KM12 cells assessed as cell growth at 8 uM by sulforhodamine B assay relative to control; type: functional; details: read-out: Activity

C/C=C1\NC(=O)[C@H](Cc2ccccc2)NC(=O)[C@@H](C(C)C)NC(=O)[C@@H]([C@@H](C)CC)NC(=O)[C@H](NC(=O)[C@H](NC(=O)[C@H](CCCNCc2ccc(N3CCOCC3)cc2)NC(=O)[C@H]2CCCN2C(=O)[C@H](NC(=O)[C@@H](NC(=O)[C@@H](NC(=O)[C@H](NC(=O)CCCC(C)C)C(C)C)[C@@H](C)O)C(C)C)C(C)C)[C@@H](C)CC)[C@@H](C)OC(=O)[C@H](C(C)C)NC1=O
growth at 0.8 µM (NCI-H522 [1]): 101% | growth at 8 µM (NCI-H226): -55% | GI50 (OVCAR-5): 933 nM | TGI (OVCAR-5): 2190 nM | growth at 0.008 µM (DU-145): 99% | growth at 0.008 µM (UO-31 [2]): 101% | GI50 (OVCAR-3): 617 nM | TGI (OVCAR-3): 1860 nM | growth at 80 µM (Malme-3M): -23% | growth at 8 µM (NCI-H23): -63% | Activity (Mus musculus): Toxic | growth at 0.8 µM (UO-31 [3]): 96% | growth at 0.8 µM (UACC-62 [4]): 100% | LC50 (PC-3 [5]): 741 nM | GI50 (PC-3 [5]; read-out: GI50): 156 nM | TGI (PC-3 [5]; read-out: TGI): 340 nM | GI50 (PC-3 [5]; read-out: pGI50 (converted)): 155 nM | TGI (PC-3 [5]; read-out: pTGI (converted)): 339 nM | growth at 0.8 µM (PC-3 [6]): -51% | growth at 0.08 µM (RPMI-8226): 113% | growth at 0.8 µM (NCI/ADR-RES): 85% | growth at 0.008 µM (HL-60(TB) [7]): 94% | GI50 (HL-60(TB) [8]): 1860 nM | CC50 (HL-60(TB) [8]; read-out: pLC50 (the source's name) (converted)): > 75900 nM | TGI (HL-60(TB) [8]): 5250 nM | growth at 8 µM (NCI-H522 [9]): 40% | growth at 0.08 µM (LOX IMVI): 100% | growth at 0.008 µM (SK-MEL-5 [10]): 105% | GI50 (HOP-62): 1410 nM | LC50 (HOP-62): 5750 nM | TGI (HOP-62): 2820 nM | growth at 80 µM (T47D): -7% | growth at 0.8 µM (NCI-H460): 104% | Activity (COLO 205): inactive | growth at 0.08 µM (MCF7): 107% | growth at 0.08 µM (TK-10): 96% | GI50 (UACC-62 [11]): 1350 nM | LC50 (UACC-62 [11]): 4270 nM | TGI (UACC-62 [11]): 2400 nM | growth at 0.8 µM (SR): 103% | GI50 (SK-MEL-5 [12]): 1230 nM | LC50 (SK-MEL-5 [12]): 4070 nM | TGI (SK-MEL-5 [12]): 2240 nM | growth at 8 µM (HCC 2998): -81% | growth at 0.008 µM (MDA-MB-231): 95% | growth at 8 µM (RXF 393): -47% | Activity (Pseudomonas aeruginosa): inactive | growth at 8 µM (KM12): -48%

C/C=C1\NC(=O)[C@H](Cc2ccccc2)NC(=O)[C@@H](C(C)C)NC(=O)[C@@H]([C@@H](C)CC)NC(=O)[C@H](NC(=O)[C@H](NC(=O)[C@H](CCCNCc2ccc(F)c(C)c2)NC(=O)[C@H]2CCCN2C(=O)[C@H](NC(=O)[C@@H](NC(=O)[C@@H](NC(=O)[C@H](NC(=O)CCCC(C)C)C(C)C)[C@@H](C)O)C(C)C)C(C)C)[C@@H](C)CC)[C@@H](C)OC(=O)[C@H](C(C)C)NC1=O
growth at 0.8 µM (NCI-H522 [1]): 105% | growth at 8 µM (NCI-H226): -64% | GI50 (OVCAR-5): 813 nM | LC50 (OVCAR-5): 3800 nM | TGI (OVCAR-5): 1740 nM | growth at 0.008 µM (DU-145): 99% | growth at 0.008 µM (UO-31 [2]): 100% | GI50 (OVCAR-3): 437 nM | LC50 (OVCAR-3): 3470 nM | TGI (OVCAR-3): 1480 nM | growth at 80 µM (Malme-3M): 12% | growth at 8 µM (NCI-H23): -77% | Activity (Mus musculus): Toxic | growth at 0.8 µM (UO-31 [3]): 92% | growth at 0.8 µM (UACC-62 [4]): 93% | LC50 (PC-3 [5]): 708 nM | GI50 (PC-3 [5]; read-out: GI50): 165 nM | TGI (PC-3 [5]; read-out: TGI): 342 nM | GI50 (PC-3 [5]; read-out: pGI50 (converted)): 166 nM | TGI (PC-3 [5]; read-out: pTGI (converted)): 339 nM | growth at 0.8 µM (PC-3 [6]): -54% | growth at 0.08 µM (RPMI-8226): 129% | growth at 0.8 µM (NCI/ADR-RES): 91% | growth at 0.008 µM (HL-60(TB) [7]): 91% | GI50 (HL-60(TB) [8]): 1580 nM | TGI (HL-60(TB) [8]): 3090 nM | growth at 8 µM (NCI-H522 [9]): 3% | growth at 0.08 µM (LOX IMVI): 94% | growth at 0.008 µM (SK-MEL-5 [10]): 99% | GI50 (HOP-62): 1200 nM | LC50 (HOP-62): 4370 nM | TGI (HOP-62): 2290 nM | growth at 80 µM (T47D): -13% | growth at 0.8 µM (NCI-H460): 104% | Activity (COLO 205): inactive | growth at 0.08 µM (MCF7): 101% | growth at 0.08 µM (TK-10): 105% | GI50 (UACC-62 [11]): 1260 nM | LC50 (UACC-62 [11]): 4170 nM | TGI (UACC-62 [11]): 2290 nM | growth at 0.8 µM (SR): 98% | GI50 (SK-MEL-5 [12]): 1150 nM | LC50 (SK-MEL-5 [12]): 3980 nM | TGI (SK-MEL-5 [12]): 2140 nM | growth at 8 µM (HCC 2998): -87% | growth at 0.008 µM (MDA-MB-231): 101% | growth at 8 µM (RXF 393): -61% | Activity (Pseudomonas aeruginosa): inactive | growth at 8 µM (KM12): -85%
